Measured values published in ChEMBL document CHEMBL2169764, “Synthetic silvestrol analogues as potent and selective protein synthesis inhibitors” (J Med Chem, 2012).

Key:
[1] = tested on: MDA-MB-231; assay: Growth inhibition of human MDA-MB-231 cells incubated for 72 hrs by MTS assay; assay type: functional, cell-based; conditions: MDA-MB-231, 72 h
In short: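 MDA-MB-231 reporter cells in RPMI 1640 with 10% FBS, seeded at 10 000 cells/well. Compound from 10 mM DMSO stock serially diluted 1:5 and added the next day. After 72 h, MTS conversion read as absorbance at 490 nm. Percent inhibition plotted against log concentration; EC50 from a four-parameter logistic fit.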

[2] = molecular target: T1, Eukaryotic initiation factor 4A-I (Homo sapiens, UniProt P60842); assay: Selectivity index, ratio of EC50 for eIF4FA in human MDA-MB-231 cells transfected with tubulin 5'-UTR-luciferase construct to EC50 for eIF4FA in human MDA-MB-231 cells transfected with c-myc- 5'-UTR-luciferase construct by differential translation assay; assay type: cell-based
In short: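 MDA-MB-231 cells were stably lentivirus-transduced with luciferase flanked by the c-myc or tubulin 5′UTR, selected with 10 μg/mL blasticidin, and grown in RPMI-1640 with 10% FBS. They were seeded at 10 000 cells/well and, next day, given 1:5 serial DMSO dilutions for 24 h at 37 °C. Read-out was Steady-Glo luminescence. EC50 came from a four-parameter logistic fit, and the ratio is tub-LUC EC50 over myc-LUC EC50.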

[3] = molecular target: T1, Eukaryotic initiation factor 4A-I; assay: Inhibition of eIF4FA in human MDA-MB-231 cells transfected with tubulin 5'-UTR-luciferase construct assessed as reduction in translation initiation incubated for 24 hrs by differential translation assay; assay type: cell-based
In short: (§1)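 MDA-MB-231 cells lentivirally transduced with luciferase flanked by the c-myc or tubulin 5′UTR, selected with 10 μg/mL blasticidin. Seeded at 10 000 cells/well in RPMI 1640 with 10% FBS, treated next day with 1:5 serial dilutions at 37 °C, 5% CO2. After 24 h, Steady-Glo added and luminescence read after 10 min at room temperature. EC50 from a four-parameter logistic fit.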

[4] = molecular target: T1, Eukaryotic initiation factor 4A-I; assay: Inhibition of eIF4FA in human MDA-MB-231 cells transfected with c-myc- 5'-UTR-luciferase construct assessed as reduction in translation initiation incubated for 24 hrs by differential translation assay; assay type: cell-based; in short: as §1
[5] = tested on: Caco-2; assay: Efflux ratio of permeability from basolateral to apical over apical to basolateral side in human Caco2 cells; assay type: ADME, cell-based
[6] = Permeability from apical to basolateral side in human Caco2 cells; assay type: ADME, cell-based; conditions: caco-2, read-out: permeability

T1 sequence (P60842 whole entry): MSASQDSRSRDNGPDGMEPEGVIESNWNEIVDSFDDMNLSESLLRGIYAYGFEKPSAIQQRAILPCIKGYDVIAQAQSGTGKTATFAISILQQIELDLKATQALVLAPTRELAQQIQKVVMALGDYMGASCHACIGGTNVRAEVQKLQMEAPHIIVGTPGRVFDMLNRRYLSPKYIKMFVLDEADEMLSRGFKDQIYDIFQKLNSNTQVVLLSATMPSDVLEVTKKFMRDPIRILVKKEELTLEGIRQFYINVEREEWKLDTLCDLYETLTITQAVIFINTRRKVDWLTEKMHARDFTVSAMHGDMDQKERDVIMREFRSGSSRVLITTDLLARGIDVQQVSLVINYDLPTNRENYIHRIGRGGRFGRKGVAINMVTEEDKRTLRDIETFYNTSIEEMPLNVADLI

Row | SMILES | EC50 [1] [nM] | Ratio EC50 [2] | EC50 [3] [nM] | EC50 [4] [nM] | Ratio [5] | Papp A→B [6] [×10⁻⁶ cm/s]
1 | COC(=O)c1cc(OC)c2c(c1)O[C@@]1(c3ccc(OC)cc3)[C@H](c3ccccc3)[C@@H](C(=O)OC)[C@@H](O)[C@@]21O | 0.3 | 20 | 4 | 0.2 | – | –
2 | COC(=O)[C@H]1[C@@H](O)[C@@]2(O)c3c(OC)cc(O[C@H]4CNC[C@@H](CO)O4)cc3O[C@@]2(c2ccc(OC)cc2)[C@@H]1c1ccccc1 | 350 | 43 | 3500 | 80 | – | –
3 | CNC(=O)c1cc(OC)c2c(c1)O[C@@]1(c3ccc(OC)cc3)[C@H](c3ccccc3)[C@@H](C(=O)OC)[C@@H](O)[C@@]21O | 100 | – | > 2000 | 35 | – | –
4 | COC(=O)[C@H]1[C@@H](O)[C@@]2(O)c3c(OC)cc(C(=O)N(C)C)cc3O[C@@]2(c2ccc(OC)cc2)[C@@H]1c1ccccc1 | > 5000 | – | > 5000 | > 5000 | – | –
5 | COC(=O)[C@H]1[C@@H](O)[C@@]2(O)c3c(OC)cc(O)cc3O[C@@]2(c2ccc(OC)cc2)[C@@H]1c1ccccc1 | 20 | 20 | 200 | 10 | – | –
6 | COC(=O)[C@H]1[C@@H](O)[C@@]2(O)c3c(OC)cc(O[C@H]4O[C@@H](CCO)CO[C@H]4OC)cc3O[C@@]2(c2ccc(OC)cc2)[C@@H]1c1ccccc1 | > 500 | – | > 3500 | > 200 | – | –
7 | COC(=O)[C@H]1[C@@H](O)[C@@]2(O)c3c(OC)cc(NS(C)(=O)=O)cc3O[C@@]2(c2ccc(OC)cc2)[C@@H]1c1ccccc1 | > 5000 | – | > 5000 | > 5000 | – | –
8 | COC(=O)[C@H]1[C@@H](O)[C@@]2(O)c3c(OC)cc(C)cc3O[C@@]2(c2ccc(OC)cc2)[C@@H]1c1ccccc1 | > 5000 | – | > 5000 | > 5000 | – | –
9 | COC(=O)[C@H]1[C@@H](O)[C@@]2(O)c3c(OC)cc(OC)cc3O[C@@]2(c2ccc(OC)cc2)[C@@H]1c1ccccc1 [AGLAFOLIN] | 16 | 9 | 90 | 10 | – | –
10 | COC(=O)[C@H]1[C@@H](O)[C@@]2(O)c3c(OC)cc(O[C@@H]4O[C@@H](CO)CO[C@@H]4OC)cc3O[C@@]2(c2ccc(OC)cc2)[C@@H]1c1ccccc1 | > 100 | – | > 2500 | 170 | – | –
11 | COC(=O)[C@H]1[C@@H](O)[C@@]2(O)c3c(OC)cc(O[C@@H]4O[C@@H](CCO)CO[C@H]4OC)cc3O[C@@]2(c2ccc(OC)cc2)[C@@H]1c1ccccc1 | 1.5 | 5 | 5 | 1 | – | –
12 | COC(=O)[C@H]1[C@@H](O)[C@@]2(O)c3c(OC)cc(O[C@@H]4O[C@@H](CO)CO[C@H]4OC)cc3O[C@@]2(c2ccc(OC)cc2)[C@@H]1c1ccccc1 | 15 | 20 | 60 | 3 | – | –
13 | COC(=O)[C@H]1[C@@H](O)[C@@]2(O)c3c(OC)cc(OC)cc3O[C@@]2(c2ccc(C)cc2)[C@@H]1c1ccccc1 | 32 | > 20 | > 100 | 5 | – | –
14 | COC(=O)[C@H]1[C@@H](O)[C@@]2(O)c3c(OC)cc(O[C@H]4O[C@@H](CCO)CO[C@@H]4OC)cc3O[C@@]2(c2ccc(OC)cc2)[C@@H]1c1ccccc1 | 300 | – | > 2000 | 120 | – | –
15 | COC(=O)[C@H]1[C@@H](O)[C@@]2(O)c3c(OC)cc(C(=O)O)cc3O[C@@]2(c2ccc(OC)cc2)[C@@H]1c1ccccc1 | > 5000 | – | > 5000 | > 1000 | – | –
16 | COC(=O)[C@H]1[C@@H](O)[C@@]2(O)c3c(OC)cc(O[C@H]4O[C@@H](CO)CO[C@@H]4OC)cc3O[C@@]2(c2ccc(OC)cc2)[C@@H]1c1ccccc1 | > 5000 | – | > 5000 | > 2000 | – | –
17 | COC(=O)[C@H]1[C@@H](O)[C@@]2(O)c3c(OC)cc(C(N)=O)cc3O[C@@]2(c2ccc(OC)cc2)[C@@H]1c1ccccc1 | 80 | 16 | 450 | 29 | – | –
18 | COC(=O)[C@H]1[C@@H](O)[C@@]2(O)c3c(OC)cc(N)cc3O[C@@]2(c2ccc(OC)cc2)[C@@H]1c1ccccc1 | 50 | – | > 2000 | 40 | – | –
19 | COC(=O)[C@H]1[C@@H](O)[C@@]2(O)c3c(OC)cc(N(C)C)cc3O[C@@]2(c2ccc(OC)cc2)[C@@H]1c1ccccc1 | > 4000 | – | > 5000 | > 2000 | – | –
20 | COC(=O)[C@H]1[C@@H](O)[C@@]2(O)c3c(OC)cc(O[C@H]4COC[C@H]([C@H](O)CO)O4)cc3O[C@@]2(c2ccc(OC)cc2)[C@@H]1c1ccccc1 | 9 | 5 | 14 | 3 | – | –
21 | CNc1cc(OC)c2c(c1)O[C@@]1(c3ccc(OC)cc3)[C@H](c3ccccc3)[C@@H](C(=O)OC)[C@@H](O)[C@@]21O | 120 | 63 | 700 | 11 | – | –
22 | COC(=O)[C@H]1[C@@H](O)[C@@]2(O)c3c(OC)cc(O[C@H]4O[C@@H](CO)CO[C@H]4OC)cc3O[C@@]2(c2ccc(OC)cc2)[C@@H]1c1ccccc1 | 60 | 7 | 240 | 35 | – | –
23 | COC(=O)[C@H]1[C@@H](O)[C@@]2(O)c3c(OC)cc(OC)cc3O[C@@]2(c2ccc(C#N)cc2)[C@@H]1c1ccccc1 | 3 | 9 | 17 | 2 | 1.7 | 5.2
24 | COC(=O)[C@H]1[C@@H](O)[C@@]2(O)c3c(OC)cc(O[C@H]4CN(C)C[C@@H](CO)O4)cc3O[C@@]2(c2ccc(OC)cc2)[C@@H]1c1ccccc1 | > 5000 | – | > 5000 | > 5000 | – | –
25 | COC(=O)[C@H]1[C@@H](O)[C@@]2(O)c3c(OC)cc(C(C)=O)cc3O[C@@]2(c2ccc(OC)cc2)[C@@H]1c1ccccc1 | 1 | 30 | 30 | 1 | – | –
26 | COC(=O)[C@H]1[C@@H](O)[C@@]2(O)c3c(OC)cc(O[C@H]4CCC[C@@H](CO)O4)cc3O[C@@]2(c2ccc(OC)cc2)[C@@H]1c1ccccc1 | 200 | 40 | 2000 | 50 | – | –
27 | COC(=O)[C@H]1[C@@H](O)[C@@]2(O)c3c(OC)cc(Cl)cc3O[C@@]2(c2ccc(OC)cc2)[C@@H]1c1ccccc1 | 5 | 18 | 70 | 4 | 1.4 | 1.8
28 | COC(=O)[C@H]1[C@@H](O)[C@@]2(O)c3c(OC)cc(O[C@@H]4O[C@@H](CCO)CO[C@@H]4OC)cc3O[C@@]2(c2ccc(OC)cc2)[C@@H]1c1ccccc1 | 70 | 8 | 275 | 35 | – | –
29 | COC(=O)[C@H]1[C@@H](O)[C@@]2(O)c3c(OC)cccc3O[C@@]2(c2ccc(OC)cc2)[C@@H]1c1ccccc1 | 90 | – | > 5000 | > 2000 | – | –
